Activity calls are given as the source filed them. The calls are words filed in the database; no cut-off is given here.

Series [1] in a line: Dissociation constant, pKa of the compound. The format is physicochemical.
Series [2] in a line: Alkaline hydrolysis of the compound assessed as rate constant by HPLC analysis. The format is physicochemical. The method, boiled down:
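Borate and NaOH buffers with 20% (v/v) acetonitrile, ionic strength 0.5 M (NaClO4), 37 °C. Alkyl carbamates followed by HPLC (RP-8 column, acetonitrile/water/KH2PO4 1 M 55:40:5) as substrate loss and primaquine formation; aliquots neutralised with HCl before injection; aryl carbamates by fixed-wavelength UV decay of substrate. Second-order constant k_OH.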

The nature of series [3]: Half life in aqueous buffer pH 7.4 by HPLC analysis. The format is physicochemical. Put shortly: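 Non-enzymatic hydrolysis in pH 7.4 phosphate buffer, 20% (v/v) acetonitrile, 37 °C. Reaction followed by HPLC (RP-8 column, acetonitrile/water/KH2PO4 eluant) monitoring substrate loss and primaquine formation.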
The subject of series [4] is Plasma. Nature of the series: Half life for prodrug activation in 50% human plasma by HPLC analysis. The format is cell-free. The method, boiled down: (§1)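 Pooled heparinised plasma from healthy donors, stored at -70 °C, diluted to 50% (v/v) with pH 7.4 isotonic phosphate buffer. Carbamate added from 10^-2 M stock, 37 °C. Aliquots quenched into acetonitrile, then HPLC quantitation of substrate, primaquine and, for aryl esters, phenol against standards. First-order k_plasma determined in triplicate.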

A short description of series [5]: Octanol-phosphate buffer partition coefficient, log D of the compound at pH 7.4 after 30 mins by HPLC analysis. The format is physicochemical. Put shortly: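 1-Octanol and pH 7.4 phosphate buffer, mutually pre-saturated, 22 °C. Compound dissolved in octanol and the mixture shaken 30 min to equilibrium. Each phase assayed by HPLC, and D taken as the octanol/buffer peak-area ratio. Mean of three experiments.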

Series [6] relates to Plasma. In words: Prodrug activation in 50% human plasma assessed as rate constant by HPLC analysis. The format is cell-free. Put shortly:
as §1

The subject of series [7] is Liver. Nature of the series: Prodrug activation in rat liver homogenate assessed as rate constant by HPLC analysis. The series is classed as tissue-based. As to conditions: tissue homogenate. Put shortly: (§2)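 Liver homogenate at 2 mg protein/mL in pH 7.4 PBS, 37 °C, with NADPH-generating system (glucose-6-phosphate 6.25 mM, NADP 1.25 mM, MgCl2 6 mM, G6PDH 2.5 U/mL). Substrates dissolved in PBS at initial 0.25–5.0 mM. HPLC followed substrate loss and primaquine formation. First-order k_liver determined in triplicate.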

Series [8] has as its system Liver. Nature of the series: Half life for prodrug activation in rat liver homogenate by HPLC analysis. The format is tissue-based. As to conditions: in vitro. The method, boiled down: as §2
The test system of another series is Plasmodium berghei ANKA. In words: Gametocytocidal activity against Plasmodium berghei ANKA 25R/10 infected in Balb/C mouse assessed as reduction in number of oocysts per mosquito at 15 mg/kg, ip after 2 hrs feed Anopheles stephensi mosquitoes for 2 hrs on compound treated animals measured after 10 days post feed by stereomicroscopy. On the set-up: dose 15 mg/kg. The series is classed as functional, organism-based. Put shortly:
(§3)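 Balb C mice infected ip with 10^7 P. berghei ANKA 25R/10-parasitised erythrocytes. At day 4, once gametocytes were seen on Giemsa films, mice were grouped (six per group). A single ip dose of 15 mg/kg was given, with saline-treated controls run separately for each compound. After 2 h, anaesthetised mice were fed to A. stephensi. Midgut oocysts counted at day 10 post-feed; reported as % infected mosquitoes and mean oocysts per mosquito.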

A short description of series [9]: Gametocytocidal activity against Plasmodium berghei ANKA 25R/10 infected in Balb/C mouse assessed as infected mosquitoes at 15 mg/kg, ip after 2 hrs feed Anopheles stephensi mosquitoes for 2 hrs on compound treated animals measured after 10 days post feed by stereomicroscopy (reference value: 80%). The format is functional. Particulars: route intraperitoneal. The method, boiled down:
as §3

For series [10], the system named is Plasma. Nature of the series: Stability of the compound in 50% human plasma for 3 hrs by HPLC analysis. The series is classed as ADME, cell-free. Put shortly: as §1
Series [11] concerns Liver. In words: Prodrug activation in rat liver homogenate assessed as primaquine release by HPLC analysis. Particulars: tissue homogenate. The format is tissue-based. The method, boiled down: as §2
Series [12] in a line: Gametocytocidal activity against Plasmodium berghei ANKA 25R/10 infected in Balb/C mouse assessed as infected mosquitoes at 15 mg/kg, ip after 2 hrs feed Anopheles stephensi mosquitoes for 2 hrs on compound treated animals measured after 10 days post feed by stereomicroscopy (reference value: 91%). The format is functional. Particulars: route intraperitoneal. Put shortly:
as §3

Series [13] relates to Plasma. In words: Prodrug activation in 50% human plasma preincubated with 20 mM DIFP by HPLC analysis. The series is classed as cell-free. The method, boiled down:
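Same 50% human plasma incubation at 37 °C with HPLC monitoring, but plasma pre-incubated with 20 mM DIFP to inhibit serine cholinesterase before substrate addition.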

In series [1], `COc1cc(NC(C)CCCNC(=O)Oc2ccc([N+](=O)[O-])cc2)c2ncccc2c1` (centres undefined) displayed a pKa of 7.14. Also, the Activity in series [2] came out at 2.4 ×10⁴ /M/s. Further, in series [3], the half-life came out at 0.035 h. Further, in the series on Plasma [4], the t1/2 came out at 0.00267 h. Moreover, the log distribution coefficient (logD) at 0.5 h in series [5] came out at 4.23.
The molecule `COc1cc(NC(C)CCCNC(=O)Oc2ccccc2)c2ncccc2c1` (centres undefined) displayed a pKa in [1] of 9.95. The Activity in series [2] turned out to be 2.64 M⁻¹ s⁻¹; in series [9], 65%. Also, the half-life in [3] is 288 h. The Drug metabolism in the series with Plasma [6] is 5.34 ×10⁻⁵ /s; in the series with Liver [7], 7.26 ×10⁻² /hr. Also, the t1/2 was 3.62 h with Plasma [4] and 9.5 h in the series with Liver [8]. The molecule also displayed a logD at 0.5 h in [5] of 4.27. Further, the result with Plasmodium berghei ANKA was Active.
`CCCCCCOC(=O)NCCCC(C)Nc1cc(OC)cc2cccnc12` (centres undefined): the Activity worked out at 3.49 ×10⁻⁷ /M/s in series [2] and 24% in series [12]. Moreover, the Drug metabolism with Liver [7] is 6.63 ×10⁻² /hr; with Liver [11], “Not Active”. Further, the t1/2 in the series with Liver [8] came to 10.4 h. In [5], the logD at 0.5 h was 4.64. Moreover, the Stability result with Plasma [10] was “Stable”. The outcome in the series on Plasmodium berghei ANKA was Active.
Regarding `CCOC(=O)NCCCC(C)Nc1cc(OC)cc2cccnc12` (centres undefined), the pKa in series [1] was found to be 15.9. Also, the Activity in series [2] came to 9.34 ×10⁻⁷ /M/s; in series [12], 19%. For the same molecule, the Drug metabolism in the series with Liver [7] is listed as 4.56 ×10⁻² /hr; in the series on Liver [11], “Not Active”. For the same molecule, the t1/2 with Liver [8] turned out to be 15.1 h. Besides, the pH-dependent lipophilicity (logD) at 0.5 h in series [5] came to 3.02. Moreover, in the series with Plasma [10], the Stability entry is recorded as “Stable”. Also, the outcome in the series on Plasmodium berghei ANKA was Active.
For the molecule `COc1cc(NC(C)CCCN)c2ncccc2c1` (centres undefined) [PRIMAQUINE], the result with Plasmodium berghei ANKA was Active. Moreover, the Activity in series [9] came out at 3.9%.
For the molecule `COc1cc(NC(C)CCCNC(=O)Oc2ccc(Cl)cc2)c2ncccc2c1` (centres undefined), in series [1], the pKa was found to be 9.38. Further, the Activity in [2] is 7.17 M⁻¹ s⁻¹. Further, the half-life in series [3] was 96 h. Further, the Drug metabolism in the series with Plasma [6] is 3.06 ×10⁻⁴ /s; in the series with Liver [7] it was 5.85 ×10⁻² /hr; in the series on Plasma [13], “Not Active”. Also, the t1/2 in the series with Plasma [4] is 0.638 h; with Liver [8], 11.8 h. The pH-dependent lipophilicity (logD) at 0.5 h in [5] came to 4.44.
Molecule `COc1cc(NC(C)CCCNC(=O)OCC(F)(F)F)c2ncccc2c1` (centres undefined) showed a pKa in [1] of 12.4. For the same molecule, the Activity came to 3.95 ×10⁻³ /M/s in series [2] and 72% in series [12]. Also, the values for the Drug metabolism with Liver [7] and with Liver [11] were 5.04 ×10⁻² /hr and “Not Active”, respectively. In addition, in the series with Liver [8], the t1/2 stood at 13.7 h. In series [5], the logD at 0.5 h was found to be 3.41. In the series with Plasma [10], the Stability result is “Stable”.
In turn, `CCOC(=O)COC(=O)NCCCC(C)Nc1cc(OC)cc2cccnc12` (centres undefined) displayed a pKa in series [1] of 12.9. Moreover, the Activity in series [2] came to 2.5 M⁻¹ s⁻¹. Also, the half-life in series [3] is 240 h. The logD at 0.5 h in series [5] stood at 3.09.
In [1], `COc1ccc(OC(=O)NCCCC(C)Nc2cc(OC)cc3cccnc23)cc1` (centres undefined) returned a pKa of 10.2. The Activity stood at 9.1 ×10⁻¹ /M/s in series [2] and 74% in series [9]. Further, the half-life in series [3] was greater than 720 h. Besides, the Drug metabolism in the series on Plasma [6] was 2.45 ×10⁻⁵ /s; in the series on Liver [7], 6.7 ×10⁻² /hr. In addition, the figures for the t1/2 in the series on Plasma [4] and with Liver [8] were 7.78 h and 10.3 h, respectively. In addition, the log distribution coefficient (logD) at 0.5 h in series [5] stood at 4.23.

For orientation: pKa means the negative logarithm of the acid dissociation constant. Higher therefore signals a group that holds its proton tightly. In general, half-life refers to how long it takes for the measured level to halve. A lower half-life goes with fast loss. One may read the logD as the decadic logarithm of the distribution of all forms, ionised or not, between an organic phase and buffer at a given pH. A higher logD goes with a more lipophilic compound.
